Measurements gathered from unrelated publications.
Each line is one published result; the experiments were not run side by side.
Effect on: cell growth or viability

| SMILES | cell line | technique | concentration | time | endpoint | result |
| --- | --- | --- | --- | --- | --- | --- |
| COc1cc2c3c(n(CCCn4ccnc4)c(=O)c2cc1OC)-c1nc2c(cc1C3=O)OCO2 | SK-N-MC | MTS | – | 72 h | IC50 | 170 nM |
| Nc1ccc(/C=C/C(=O)N2CCc3c(oc4c(-c5ccc(F)cc5)cc(-c5ccc(C(=O)N6CCOCC6)nn5)cc34)C2)cn1 | Pan02 | CCK-8 | – | 72 h | IC50 | 570 nM |
| CC1(C)CCC(CN2CCN(c3ccc(C(=O)NS(=O)(=O)c4ccc(NCC5CCOCC5)c([N+](=O)[O-])c4)c(Oc4cnc5[nH]ccc5c4)c3)CC2)=C(c2ccc(Cl)cc2)C1 | MM.1R | ATP luminescence | – | 48 h | IC50 | 7460 nM |
| CC(C)(C)c1cnc(CSc2cnc(NC(=O)C3CCN(CCCCCCCCSc4cccc5c4CN(C4CCC(=O)NC4=O)C5=O)CC3)s2)o1 (centres unmarked) | HuT78 | trypan blue | 1 µM | 48 h | viability | 10.5% |
| COc1cc2c3c(n(CCCNC(C)C)c(=O)c2cc1OC)-c1nc2c(cc1C3=O)OCO2 | SK-N-MC | MTS | – | 72 h | IC50 | 150 nM |
| C[C@H]1[C@H](OC(=O)CCC(=O)O)O[C@@H]2O[C@@]3(C)CC[C@H]4[C@H](C)CC[C@@H]1[C@@]24OO3 | SH-SY5Y | resazurin | – | – | IC50 | 4600 nM |
| COc1cc2c3c(n(CCCN4CCOCC4)c(=O)c2cc1OC)-c1nc2c(cc1C3=O)OCO2 | SK-N-MC | MTS | – | 72 h | IC50 | 698 nM |
| CC(C)(C)c1cnc(CSc2cnc(NC(=O)C3CCN(CCCCCSc4cccc5c4CN(C4CCC(=O)NC4=O)C5=O)CC3)s2)o1 (centres unmarked) | HuT78 | trypan blue | 0.5 µM | 48 h | viability | 13.4% |
| CCN(CCO)CCCC(C)Nc1ccnc2cc(Cl)ccc12 (centres unmarked) | SH-SY5Y | resazurin | – | – | IC50 | > 50000 nM |
| C#Cc1nc(C2=C(C)C(O)CC2)cs1 (centres unmarked) | HT-1080 | – | – | – | CC50 | 960 nM |
| COc1cc(NC(C)CCCN)c2ncccc2c1 (centres unmarked) | SH-SY5Y | resazurin | – | – | IC50 | > 50000 nM |
| Nc1ccc(/C=C/C(=O)N2CCc3c(oc4c(-c5ccc(F)cc5)cc(-c5ccc(C(=O)N6CCC(F)(F)CC6)nn5)cc34)C2)cn1 | Pan02 | CCK-8 | – | 72 h | IC50 | 250 nM |
| C=CC(=O)NC1CCN(c2ncc3ncnc(Nc4ccc(Oc5ccc6c(c5)ncn6C)c(C)c4)c3n2)CC1 | KNS-62 | – | – | – | EC50 | 11 nM |
| OC(c1cc(C(F)(F)F)nc2c(C(F)(F)F)cccc12)C1CCCCN1 (centres unmarked) | SH-SY5Y | resazurin | – | – | IC50 | 8000 nM |
